{"source": "ChEMBL document CHEMBL2062448", "about": "“A substituted 3,4-dihydropyrimidinone derivative (compound D22) prevents inflammation mediated neurotoxicity; role in microglial activation in BV-2 cells” (Bioorg Med Chem Lett, 2012)", "key": {"BV-2 [1]": {"tested_on": "BV-2", "experiment": "Antineuroinflammatory activity in […] cells assessed as inhibition of LPS-induced nitric oxide production at 5 to 20 uM treated 30 mins before LPS challenge measured after 24 hrs by Griess reaction", "type": "functional, cell-based", "procedure,_shortened": "(§1)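 BV-2 cells at 3 × 10⁴ cells/well in DMEM with 5% FBS at 37 °C, 5% CO₂. Cells were pretreated 30 min, then given LPS 100 ng/ml for 24 h. Supernatant was mixed 1:1 with Griess reagent (1% sulfanilamide, 0.1% naphthylethylenediamine in 5% phosphoric acid). Absorbance at 570 nm was read after 10 min against a sodium nitrite standard.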"}, "BV-2 [2]": {"tested_on": "BV-2", "experiment": "Antineuroinflammatory activity in […] cells assessed as inhibition of LPS-induced nitric oxide production at 10 uM treated 30 mins before LPS challenge measured after 24 hrs by Griess reaction", "type": "functional", "procedure,_shortened": "as §1"}, "BV-2 [3]": {"tested_on": "BV-2", "experiment": "Antineuroinflammatory activity in […] cells assessed as inhibition of LPS-induced COX2 expression at 5 to 20 uM after 6 hrs by Western blot analysis", "type": "functional, cell-based", "procedure,_shortened": "(§2)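 BV-2 cells exposed to LPS 100 ng/ml with or without 5–20 µM for 6 h. Lysates were run on 8–12% SDS-PAGE and transferred to nitrocellulose. Blots were probed 12 h for iNOS or COX-2, then HRP secondary 1 h at room temperature, ECL detection and densitometry. Three independent experiments.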"}, "BV-2 [4]": {"tested_on": "BV-2", "experiment": "Cytotoxicity against LPS-induced […] cells assessed as cell viability after 24 hrs by MTT assay", "type": "cell-based", "settings": "bv-2, 24 h", "procedure,_shortened": "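BV-2 viability measured by MTT after 30 min pretreatment with 5, 10 or 20 µM, followed by LPS 100 ng/ml for 24 h. Mean ± S.E.M. of three independent experiments.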"}, "N2a [5]": {"tested_on": "N2a", "experiment": "Antineuroinflammatory activity in LPS-stimulated […] cells in conditioned media assessed as inhibition of caspase-3 activation in […] cells treated 30 mins before LPS challenge measured at 5 to 20 uM after 24 hrs by Western blot analysis", "type": "functional, cell-based", "procedure,_shortened": "(§3)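 BV-2 cells pretreated with 5, 10 or 20 µM for 30 min, then LPS 100 ng/ml for 24 h. Conditioned media were collected and applied to N2a cells for 24 h. Lysates were run on 8–12% SDS-PAGE and transferred to nitrocellulose. Blots were probed 12 h with primary antibodies (cleaved caspase-3, Bax, Bcl-2), then HRP secondary 1 h at room temperature, ECL detection and densitometry. Mean ± S.E.M. of three independent experiments.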"}, "BV-2 [6]": {"tested_on": "BV-2", "experiment": "Antineuroinflammatory activity in […] cells assessed as inhibition of LPS-induced PGE2 production at 5 to 20 uM treated 30 mins before LPS challenge measured after 24 hrs by competitive enzyme immunoassay", "type": "functional, cell-based", "procedure,_shortened": "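BV-2 cells plated at 1.5 × 10⁶ cells/well and pretreated with 5, 10 or 20 µM for 30 min. LPS 100 ng/ml was then added for 24 h. PGE₂ in medium was measured by competitive enzyme immunoassay kit. Mean ± S.E.M. of three independent experiments.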"}, "[7]": {"tested_on": "MAP kinase p38 (Mus musculus)", "experiment": "Inhibition of LPS-induced p38 kinase phosphorylation in mouse BV2 cells after 30 mins by Western blot analysis", "settings": "BV-2"}, "N2a [8]": {"tested_on": "N2a", "experiment": "Antineuroinflammatory activity in LPS-stimulated […] cells in conditioned media assessed as recovery of Bcl-2 expression in […] cells treated 30 mins before LPS challenge measured at 5 to 20 uM after 24 hrs by Western blot analysis", "type": "functional, cell-based", "procedure,_shortened": "as §3"}, "N2a [9]": {"tested_on": "N2a", "experiment": "Antineuroinflammatory activity in LPS-stimulated […] cells in conditioned media assessed as inhibition of […] cell death treated 30 mins before LPS challenge measured after 24 hrs by MTT assay", "type": "functional, cell-based", "procedure,_shortened": "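BV-2 cells (DMEM, 5% FBS) pretreated with 5, 10 or 20 µM for 30 min, then LPS 100 ng/ml for 24 h. Conditioned media were transferred to N2a cells (DMEM, 10% FBS) for 24 h, and N2a viability was read by MTT. Mean ± S.E.M. of three independent experiments; one-way ANOVA with Tukey post test.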"}, "N2a [10]": {"tested_on": "N2a", "experiment": "Antineuroinflammatory activity in LPS-stimulated […] cells in conditioned media assessed as inhibition of Bax expression in […] cells treated 30 mins before LPS challenge measured at 5 to 20 uM after 24 hrs by Western blot analysis", "type": "functional, cell-based", "procedure,_shortened": "as §3"}, "BV-2 [11]": {"tested_on": "BV-2", "experiment": "Antineuroinflammatory activity in […] cells assessed as inhibition of LPS-induced IL-1beta production treated 30 mins before LPS challenge measured after 24 hrs by ELISA", "type": "functional, cell-based", "procedure,_shortened": "(§4)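 BV-2 cells plated at 1.5 × 10⁶ cells/well and pretreated for 30 min. Cells were then exposed to LPS 100 ng/ml for 24 h. IL-1β and TNF-α in culture medium were quantified by immunoassay kit. Mean ± S.E.M. of three independent experiments.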"}, "BV-2 [12]": {"tested_on": "BV-2", "experiment": "Inhibition of LPS-induced ERK kinase phosphorylation in […] cells after 30 mins by Western blot analysis", "type": "cell-based", "procedure,_shortened": "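BV-2 cells exposed to LPS 100 ng/ml with or without 5–20 µM for 30 min. Lysates were run on 8–12% SDS-PAGE and transferred to nitrocellulose. Blots were probed 12 h for phospho-p38, -JNK or -ERK, then HRP secondary 1 h at room temperature, ECL detection and densitometry.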"}, "BV-2 [13]": {"tested_on": "BV-2", "experiment": "Antineuroinflammatory activity in […] cells assessed as inhibition of LPS-induced iNOS expression at 5 to 20 uM after 6 hrs by Western blot analysis", "type": "functional, cell-based", "procedure,_shortened": "as §2"}, "[14]": {"tested_on": "c-Jun N-terminal kinase, JNK (Mus musculus)", "experiment": "Inhibition of LPS-induced JNK kinase phosphorylation in mouse BV2 cells after 30 mins by Western blot analysis", "settings": "BV-2"}, "N2a [15]": {"tested_on": "N2a", "experiment": "Antineuroinflammatory activity in LPS-stimulated […] cells in conditioned media assessed as inhibition of DNA fragmentation in […] cells treated 30 mins before LPS challenge measured after 24 hrs by Gel electrophoresis", "type": "functional, cell-based", "procedure,_shortened": "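BV-2 cells pretreated with 5, 10 or 20 µM for 30 min, then stimulated with LPS 100 ng/ml for 24 h. Conditioned media were applied to N2a cells for 24 h. Cells were scraped and pelleted at 7500 rpm for 5 min. DNA fragmentation was resolved by gel electrophoresis alongside vehicle CM and LPS-with-vehicle CM lanes.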"}, "BV-2 [16]": {"tested_on": "BV-2", "experiment": "Antineuroinflammatory activity in […] cells assessed as inhibition of LPS-induced TNFalpha production treated 30 mins before LPS challenge measured after 24 hrs by ELISA", "type": "functional, cell-based", "procedure,_shortened": "as §4"}}, "note": "Activity calls are given as the source filed them. The calls are words filed in the database; no cut-off is given here."}
{"smiles": "CCOC(=O)C1=C(C)NC(=O)NC1c1cc(Cl)ccc1O", "note": "(stereo not drawn)", "values": [{"measurement": "inhibition", "setting": "BV-2 [1]", "value": "Active"}]}
{"smiles": "O=c1cc(-c2ccccc2)oc2cc(O)cc(O)c12", "values": [{"measurement": "inhibition", "setting": "BV-2 [2]", "value": "Active"}]}
{"smiles": "CCOC(=O)C1=C(C)NC(=O)NC1c1cccc(Oc2ccccc2)c1", "note": "(stereo not drawn)", "values": [{"measurement": "inhibition", "setting": "BV-2 [1]", "value": "Active"}]}
{"smiles": "CCOC(=O)C1=C(C)NC(=S)NC1c1cccc(Oc2ccccc2)c1", "note": "(stereo not drawn)", "values": [{"measurement": "inhibition", "setting": "BV-2 [3]", "value": "Active"}, {"measurement": "Activity", "setting": "BV-2 [4]", "value": "Non-toxic"}, {"measurement": "inhibition", "setting": "N2a [5]", "value": "Active"}, {"measurement": "inhibition at 10 µM", "setting": "BV-2 [2]; Mus musculus, BV-2, read-out: INH", "value": 51, "unit": "%"}, {"measurement": "inhibition", "setting": "BV-2 [6]", "value": "Active"}, {"measurement": "inhibition", "setting": "[7]", "value": "Dose-dependent effect"}, {"measurement": "Activity", "setting": "N2a [8]", "value": "Active"}, {"measurement": "inhibition", "setting": "N2a [9]", "value": "Active"}, {"measurement": "inhibition", "setting": "N2a [10]", "value": "Active"}, {"measurement": "inhibition", "setting": "BV-2 [11]", "value": "Dose-dependent effect"}, {"measurement": "inhibition", "setting": "BV-2 [12]", "value": "Dose-dependent effect"}, {"measurement": "inhibition", "setting": "BV-2 [13]", "value": "Active"}, {"measurement": "inhibition", "setting": "[14]", "value": "Dose-dependent effect"}, {"measurement": "inhibition", "setting": "N2a [15]", "value": "Active"}, {"measurement": "inhibition", "setting": "BV-2 [16]", "value": "Dose-dependent effect"}]}
